Source: ChEMBL document CHEMBL3120131, “Lipoxygenase inhibitors derived from marine macroalgae” (Bioorg Med Chem Lett, 2014)

Legend:
[1] = molecular target: T1, Seed linoleate 9S-lipoxygenase (Glycine max) (UniProt P24095); experiment: Inhibition of soybean lipoxygenase at 100 uM
T1 sequence (whole entry): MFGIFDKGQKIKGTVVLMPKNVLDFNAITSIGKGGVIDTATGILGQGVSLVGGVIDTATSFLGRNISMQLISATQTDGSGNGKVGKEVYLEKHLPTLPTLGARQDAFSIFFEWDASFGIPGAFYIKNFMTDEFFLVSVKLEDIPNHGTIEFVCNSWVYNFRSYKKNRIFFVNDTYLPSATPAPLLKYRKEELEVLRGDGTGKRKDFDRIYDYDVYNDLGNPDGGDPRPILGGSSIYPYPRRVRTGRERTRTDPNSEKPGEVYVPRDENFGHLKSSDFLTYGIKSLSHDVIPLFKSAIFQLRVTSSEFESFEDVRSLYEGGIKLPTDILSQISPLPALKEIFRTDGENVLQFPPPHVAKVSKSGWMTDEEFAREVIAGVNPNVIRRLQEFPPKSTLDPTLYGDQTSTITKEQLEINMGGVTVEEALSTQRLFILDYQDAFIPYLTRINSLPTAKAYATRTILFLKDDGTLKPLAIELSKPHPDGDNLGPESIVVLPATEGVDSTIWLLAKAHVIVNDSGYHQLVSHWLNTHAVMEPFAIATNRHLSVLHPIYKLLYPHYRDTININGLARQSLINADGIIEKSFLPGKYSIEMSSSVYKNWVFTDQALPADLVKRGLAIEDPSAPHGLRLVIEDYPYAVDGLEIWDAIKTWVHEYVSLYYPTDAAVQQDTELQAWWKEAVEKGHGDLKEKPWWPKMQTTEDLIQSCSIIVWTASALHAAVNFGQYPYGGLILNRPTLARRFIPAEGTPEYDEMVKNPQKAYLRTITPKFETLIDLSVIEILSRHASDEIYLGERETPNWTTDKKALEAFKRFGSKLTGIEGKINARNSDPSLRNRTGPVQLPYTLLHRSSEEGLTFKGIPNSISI
Method in brief: (§1)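 Soybean LOX (0.4 mg/mL stock in 100 mM borate, pH 9.0) and methanol-dissolved sample were pre-incubated 5 min at 27.5°C in 20 mM 3-dimethylaminobenzoic acid/borate pH 9.0. Argon-flushed substrate was added and the mixture held 5 min at 27.5°C. Stopped with MBTH–hemoglobin in phosphate pH 5.0; after 5 min, 1% SDS was added and A598 compared against control.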

[2] = molecular target: T1, Seed linoleate 9S-lipoxygenase (Glycine max); experiment: (§2) Inhibition of soybean lipoxygenase; method in brief: as §1
[3] = molecular target: T2, Seed linoleate 9S-lipoxygenase (Glycine max, UniProt P24095); experiment: as §2; method in brief: as §1
T2 sequence (P24095 whole entry): T1 sequence (whole entry)

Structure (SMILES): C=Cc1c(C)c2cc3nc(c4c5[nH]c(cc6nc(cc1[nH]2)C(C)=C6CC)c(C)c5C(=O)C4)[C@@H](CCC(=O)OC/C=C(\C)CCC[C@H](C)CCC[C@H](C)CCCC(C)C)[C@@H]3C
- inhibition [1]: 29.4%

Structure (SMILES): C=Cc1c(C)c2cc3nc(c4c5[nH]c(cc6nc(cc1[nH]2)C(C)=C6CC)c(C)c5C(=O)[C@@H]4C(=O)OC)[C@@H](CCC(=O)OC/C=C(\C)CCC[C@H](C)CCC[C@H](C)CCCC(C)C)[C@@H]3C
- inhibition [1]: 37.6%

Structure (SMILES): C=CCCC/C=C\C/C=C\C/C=C\C/C=C\CCCCC
- inhibition [2]: Dose-dependent effect
- IC50 [3]: 40 µM

Structure (SMILES): C=CCCC/C=C\C/C=C\C/C=C\C/C=C\C/C=C\CC
- inhibition [2]: Dose-dependent effect
- IC50 [3]: 5 µM

Structure (SMILES): C=Cc1c(C)c2cc3nc(c4c5[nH]c(cc6nc(cc1[nH]2)C(C)=C6CC)c(C)c5C(=O)C4)[C@@H](CCC(=O)O)[C@@H]3C
- inhibition [1]: 15%

Structure (SMILES): C=Cc1c(C)c2cc3nc(c4c5[nH]c(cc6nc(cc1[nH]2)C(C)=C6CC)c(C)c5C(=O)[C@@H]4C(=O)OC)[C@@H](CCC(=O)O)[C@@H]3C
- inhibition [1]: 6.5%

Structure (SMILES): CC(Cc1ccc(O)c(O)c1)C(C)Cc1ccc(O)c(O)c1 (stereo not given) [NORDIHYDROGUAIARETIC ACID]
- inhibition [1]: 12.7%
- IC50 [3]: 400 µM
